Screening data as filed in PubChem.
INS-1E GSIS act: GLuc luminescence reporter in INS-1E cells, primary screen for activators of glucose-dependent secretion of insulin. activation, % at 16.6 µM. actives 0.61% (n = 370,000). INS-1E GLuc reporter insulin secretion, 2-3 h;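 active = lowest replicate activation of at least 40%, so every replicate reaches that level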;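 also: 0% = median of neutral control wells and 100% = median of IBMX positive control wells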
PAX8 inh HTS: PAX8 transcriptional activity inhibition. inhibition, % at 12.6 µM. RMG-I TPO-luciferase reporter, SteadyGlo, 24 h. AID 652154. actives 1.2% (n = 360,000);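 active = mean replicate inhibition at least 60% with every replicate also reaching 60%; inconclusive = only one of the two criteria is met; inactive = mean below 60% and not all replicates reaching 60%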;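 also: luciferase light reporting Pax8 driven TPO promoter activity; plate controls were median of neutral control wells for no effect and mitoxantrone controls for full effect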
HIV Env fusion: HIV envelope-mediated fusion inhibition; AID 651610; HeLa-JRFL Env/CEM21 cell fusion, luciferase; actives 1.1% (n = 360,000); inhibition, % at 12.3 µM;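 active = mean replicate inhibition score of at least 50 and every replicate individually at or above 50; inconclusive = only one of the two criteria met; inactive = mean below 50 and not all replicates reaching 50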;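 also: 0% = plate neutral controls and 100% = maraviroc near 300 nM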
Cneo AK release: Cryptococcus neoformans lysis via adenylate kinase release; lysis activity, % at 15 µM; AID 651654; C. neoformans lysis, adenylate kinase release luminescence, 4 h; normalised: neutral wells 0, clomiphene wells 100; actives 0.2% (n = 360,000);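 active = mean lysis activity across replicates of at least 80%, whatever share of replicates individually reach that level; inactive = mean lysis activity below 80%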
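Test system: log-phase Cryptococcus neoformans yeast cells. Input: 5 × 10^6 yeast cells/mL. Medium: fresh YPD growth medium. Doses: single dose. Incubation: static 4 h at 37 °C with compound, 1 h detection. Measured by: luminescent adenylate kinase detection reagent. Read-out: signal increase indicating cell lysis. Benchmarks: Clomiphene.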
CDK5 p35 inh: CDK5/p35 (human) kinase inhibition; Q00535+Q15078; Recombinant CDK5/p35, ADP-Glo luminescence, 60 min; inhibition, % at 10 µM; actives 0.01% (n = 330,000); AID 488839;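 active = highest replicate inhibition of at least 50% and at least 75% of replicates reaching 50%; inconclusive = only one of the two criteria met; inactive = both criteria failed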;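 also: plate controls were DMSO neutral control for no effect and GW8510 at 10 µM for full effect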
Target sequence (Q00535 whole entry, looked up): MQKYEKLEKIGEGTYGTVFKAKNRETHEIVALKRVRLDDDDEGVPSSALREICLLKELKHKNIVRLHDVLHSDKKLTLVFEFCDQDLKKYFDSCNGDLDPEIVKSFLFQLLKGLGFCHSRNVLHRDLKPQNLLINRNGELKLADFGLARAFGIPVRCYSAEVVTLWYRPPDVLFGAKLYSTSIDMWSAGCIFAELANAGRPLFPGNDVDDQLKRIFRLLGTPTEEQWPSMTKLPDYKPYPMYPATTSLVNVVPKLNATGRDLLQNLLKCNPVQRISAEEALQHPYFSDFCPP
Target sequence (Q15078 whole entry, looked up): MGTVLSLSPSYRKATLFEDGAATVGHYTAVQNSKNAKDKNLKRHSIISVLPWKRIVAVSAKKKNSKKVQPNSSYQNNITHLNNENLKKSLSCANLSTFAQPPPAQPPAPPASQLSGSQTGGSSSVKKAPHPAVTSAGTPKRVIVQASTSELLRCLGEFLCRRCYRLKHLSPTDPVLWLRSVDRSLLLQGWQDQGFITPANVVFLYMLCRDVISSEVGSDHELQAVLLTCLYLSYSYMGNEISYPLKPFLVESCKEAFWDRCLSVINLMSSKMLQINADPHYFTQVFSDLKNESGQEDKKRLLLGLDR
dFosB activator: activators of mouse delta FosB homodimer; P13346; purified delta FosB, TAMRA-CDK5 oligo fluorescence polarization; percent of positive-control signal above neutral wells; activation, % at 25 µM; actives 0.99% (n = 340,000);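 active = mean activation above about 17%, with every replicate also reaching it, limit read from the data, passing the limit was not always enough; inconclusive = only one of the two conditions met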
* = called active by the depositor; ? = inconclusive; . = no result shown; + = active, no number; ! = not active in a repeat; [ ] = another dose, or the depositor's remark. The list is not random: actives were taken first. Their share in the collection is about 2.9%.

SMILES	INS-1E GSIS act	PAX8 inh HTS	HIV Env fusion	Cneo AK release	CDK5 p35 inh	dFosB activator
COc1cccc(NC(=O)N(C)C[C@H]2Oc3cc(C#Cc4ccncc4)ccc3S(=O)(=O)N([C@H](C)CO)C[C@H]2C)c1	-5	66*	-10	1	.	.
CCOC(=O)N1CCC(NC(=O)c2ccc3c(c2)N=C(C)c2c(C)ccc(C)c2S3)CC1	-22	96*	-228	0	0	-3
Cc1noc(C)c1S(=O)(=O)Nc1ccc2c(c1)C(=O)N([C@H](C)CO)C[C@H](C)[C@H](CN(C)C(=O)Nc1ccc(C(F)(F)F)cc1)OCCCC[C@H](C)O2	-11	68*	18[16.7 µM]	2	.	.
CCOC(=O)Cc1csc(NC(=O)c2ccc(OC)c(OC)c2)n1	55*	.	-25	-1	1	-27
C[C@@H]1CCCCO[C@H](CN(C)C)[C@H](C)CN([C@H](C)CO)C(=O)c2cc(NC(=O)Nc3cccc4ccccc34)ccc2O1	0	84*	-10[16.7 µM]	5	.	.
NC(=S)c1ccc(OCCCc2ccccc2)cc1	3	-224	70*	4	.	.
C[C@H]1CN([C@@H](C)CO)C(=O)Cc2cc(NC(=O)CCC(F)(F)F)ccc2O[C@H]1CN(C)Cc1ccc(-c2ccccc2)cc1	-21	19	-317	5	-1	9
Cc1n[nH]c(C)c1CCC(=O)N/N=C/c1c(C)[nH]c2ccccc12	.	85*	17	-5	1	-1
Cc1ccc(S(=O)(=O)Nc2ccc3c(c2)C(=O)N([C@@H](C)CO)C[C@@H](C)[C@@H](CN(C)C(=O)Nc2ccc(C(F)(F)F)cc2)OCCCC[C@H](C)O3)cc1	12	15	-19[16.7 µM]	1	.	.
Cc1ccc2cc(C#N)c(NCCNC(=S)NCCCN(C)C)nc2c1C	14	8	4	.	0	14
Oc1cc(NCc2ccc(F)cc2)cc2cccnc12	.	73*	50	-1	0	-8
Cc1ccc(-c2ccc(C3[C@@H]4CN(C(=O)Nc5ccc(C(F)(F)F)cc5)C[C@H]3N4)cc2)cc1 (stereo not given in full)	+	91*!	.	.	.	.
C/C(=N/NS(=O)(=O)c1ccc(Br)cc1)c1c[nH]c2ccccc12	11	-14	66*	4	1	3
COCCSc1nnc(NC(=O)CCS(=O)(=O)c2ccccc2)s1	3	80*	2	0	-3	-2
COc1cccc(N(C(=O)CCl)C(C(=O)NCCc2ccccc2)c2cccs2)c1 (stereo not given)	44	.	65*	0	-2	-5
CCCc1nnc2n1N=C(c1ccc(OC)c(OC)c1)CS2	106*	.	.	.	-1	-7
CC(=O)N1[C@H](C(=O)N[C@@H](C)c2ccccc2)[C@@H](CO)[C@@H]2Cn3c(cccc3=O)[C@@H]21	15	-23	.	56	.	.
O=C(/C=C(\Nc1cc(Cl)c(F)c(Cl)c1)c1ccccc1)c1ccccc1	157*	11	11	.	.	.
CCOc1cc(NCc2ccccc2)c2ncn(C(C)C)c2c1	-52	77*	49	-2	1	-5
Cc1ccc(S(=O)(=O)Nc2ccc3c(c2)C(=O)N([C@H](C)CO)C[C@H](C)[C@H](CN(C)Cc2ccc(C(F)(F)F)cc2)OCCCC[C@@H](C)O3)cc1	8	25	-30[16.7 µM]	-4	.	.
O=c1cc(O)c2sc(Nc3ccc(F)c(Cl)c3)nc2[nH]1	-11	74*	68*	.	0	-5
CCOC(=O)Cc1csc(NC(=O)c2cccc([N+](=O)[O-])c2)n1	179*	-6	-4	3	0	-5
C[C@H](CO)N1C[C@H](C)[C@H](CN(C)CC2CCCCC2)Oc2ncc(-c3ccc(F)cc3)cc2C1=O	-9	-9	-18[16.7 µM]	-2	.	.
C[C@H]1CN([C@@H](C)CO)C(=O)CCCn2cc(nn2)CO[C@H]1CN(C)S(=O)(=O)c1cccc(F)c1	11	.	11[16.7 µM]	42	.	.
NC(=O)[C@H]1CC2(CC(c3cccc(NC(=O)CC(c4ccccc4)c4ccccc4)c3)=NO2)CN1C(=O)c1ccccc1C(=O)c1ccccc1 (stereo not given in full)	-2	?	7	2	0	5
SMILES	INS-1E GSIS act	PAX8 inh HTS	HIV Env fusion	Cneo AK release	CDK5 p35 inh	dFosB activator
Nc1ncnc(NC2CCS(=O)(=O)C2)c1[N+](=O)[O-] (stereo not given)	65*	-3	3	1	-1	-3
CCS(=O)(=O)Nc1ccc2c(c1)C(=O)N(C)[C@H]1CC[C@H](CC(=O)NCc3ccc(OC)cc3)O[C@@H]1CO2	19	3	.	-2	.	.
C[C@@H]1CN([C@@H](C)CO)C(=O)Cc2cc(NS(=O)(=O)c3ccc(Cl)cc3)ccc2O[C@H]1CN(C)Cc1ccc(Cl)c(Cl)c1	-12	86*	83*[16.7 µM]	4	.	.
Cc1cc(OCCCn2cnc3ccccc3c2=O)ccc1[N+](=O)[O-]	2	88*	.	.	-4	-2
COc1cccc(-c2sc3ccc(OC)cc3c2-c2ccc(OCCN(C)C)cc2)c1	132*	68*	1	6	2	2
CC(Sc1nc2ccccc2c(=O)n1C)C(=O)N(C)C1CCCCC1 (stereo not given)	-28	32	62*	9	0	0
C[C@H]1CN([C@@H](C)CO)C(=O)c2cc(C#Cc3ccc(F)cc3)cnc2O[C@@H]1CN(C)C(=O)c1ccccc1F	-31	-1	-3[16.7 µM]	0	.	.
C[C@H](CO)N1C[C@H](C)[C@@H](CN(C)C(=O)Nc2ccc(N3CCCCC3)cc2)OCc2cn(nn2)CCCC1=O	-3	-10	.	.	.	.
O=C(c1cccc(F)c1)N1CCCCN2[C@H](CO)[C@@H](c3ccc(-c4ccncc4)cc3)[C@H]2C1	13	-28	.	-1	.	.
C[C@H](CO)N1C[C@H](C)[C@@H](CN(C)CC2CCCC2)Oc2ncc(Br)cc2C1=O	7	.	12[16.7 µM]	-7	.	.
O=C1c2cccc3c(O)ccc(c23)C(=O)N1c1ccc(Cl)cc1	-3	102*	15	0	3	-8
Cc1ccc(-c2nc(C(=O)O)cs2)cc1	17	-1	6	.	0	-4
COc1ccc(-c2nnn(Cc3ccccc3)n2)cc1OC	35	-31	-9	-2	1	4
CCNC(=O)Nc1ccc2c(c1)C(=O)N(C)[C@@H]1CC[C@@H](CC(=O)NCC3CC3)O[C@@H]1CO2	15	-21	10[16.7 µM]	1	.	.
CCN(CC)c1ccc(-c2sc(Nc3ccccc3)n[n+]2-c2ccc(F)cc2)cc1	.	-1	8	0	1	28*
COc1cccc(C(=O)Nc2ccc3c(cc2=O)[C@@H](NC(C)=O)CCc2cc(OC)c(OC)c(OC)c2-3)c1	.	.	.	2	1	-19
